ChEMBL document CHEMBL1144420 (J Med Chem, 2005)

Columns and labels:
[1] = target: T1, Sodium-dependent dopamine transporter (Rattus norvegicus, UniProt P23977); test: Displacement of [3H]WIN-35428 from Dopamine transporter of rat caudate putamen; assay type: tissue-based
Method in brief: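 Radioligand displacement binding to brain DAT, incubated at 0 °C.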

[2] = target: T1, Sodium-dependent dopamine transporter; test: Inhibition of [3H]dopamine uptake into rat striatal synaptosomes; assay type: functional, subcellular, Brain
Method in brief: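 [3H]Dopamine uptake run at 33 °C, in a buffer whose ion concentrations differ from those of the binding assays.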

[3] = target: Sodium-dependent serotonin transporter (Rattus norvegicus, UniProt P31652); test: Displacement of [3H]paroxetine from Serotonin transporter of rat caudate putamen; assay type: tissue-based
Sodium-dependent serotonin transporter, sequence (P31652 whole entry): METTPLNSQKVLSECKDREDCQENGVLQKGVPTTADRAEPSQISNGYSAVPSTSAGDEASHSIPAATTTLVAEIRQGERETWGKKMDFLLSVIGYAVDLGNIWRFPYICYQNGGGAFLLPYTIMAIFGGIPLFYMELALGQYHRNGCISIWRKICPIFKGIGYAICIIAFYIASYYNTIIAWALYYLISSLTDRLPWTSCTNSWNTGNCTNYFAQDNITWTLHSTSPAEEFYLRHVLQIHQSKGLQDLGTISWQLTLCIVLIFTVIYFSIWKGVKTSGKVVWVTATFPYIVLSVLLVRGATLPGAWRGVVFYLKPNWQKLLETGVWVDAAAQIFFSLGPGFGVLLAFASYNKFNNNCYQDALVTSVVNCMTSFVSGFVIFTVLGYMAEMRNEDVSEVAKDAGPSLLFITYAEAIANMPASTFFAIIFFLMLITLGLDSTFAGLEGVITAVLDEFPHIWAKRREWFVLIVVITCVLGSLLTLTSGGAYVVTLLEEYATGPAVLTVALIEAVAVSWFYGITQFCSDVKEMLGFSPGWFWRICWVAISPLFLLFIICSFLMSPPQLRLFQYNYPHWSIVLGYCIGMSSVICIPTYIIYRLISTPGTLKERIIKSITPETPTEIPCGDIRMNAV

T1 sequence (P23977 whole entry): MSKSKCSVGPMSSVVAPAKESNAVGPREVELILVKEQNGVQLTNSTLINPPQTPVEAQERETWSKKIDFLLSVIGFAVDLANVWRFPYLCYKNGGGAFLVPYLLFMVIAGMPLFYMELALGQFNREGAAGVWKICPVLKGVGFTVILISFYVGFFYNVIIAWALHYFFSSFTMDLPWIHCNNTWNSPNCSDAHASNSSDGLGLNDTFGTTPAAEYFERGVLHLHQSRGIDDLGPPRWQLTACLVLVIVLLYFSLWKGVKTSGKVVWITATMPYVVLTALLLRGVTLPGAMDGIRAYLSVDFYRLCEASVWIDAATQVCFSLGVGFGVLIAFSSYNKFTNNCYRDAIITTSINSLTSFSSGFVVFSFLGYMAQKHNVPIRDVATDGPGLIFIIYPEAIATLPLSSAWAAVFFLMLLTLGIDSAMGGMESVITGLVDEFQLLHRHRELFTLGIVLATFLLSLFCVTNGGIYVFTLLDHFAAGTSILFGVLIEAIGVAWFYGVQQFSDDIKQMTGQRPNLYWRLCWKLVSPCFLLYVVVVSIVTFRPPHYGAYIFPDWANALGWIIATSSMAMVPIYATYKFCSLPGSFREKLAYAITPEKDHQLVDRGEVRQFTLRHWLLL

SMILES | IC50 [1] | IC50 [2] | IC50 [3]
CN1C2C[C@H](OC(c3ccc(F)cc3)c3ccc(F)cc3)CC1[C@H](O)C2 (stereo partly specified) | 0.14 µM | 0.162 µM | > 100 µM
CN1C2CCCC1[C@H](OC(c1ccc(F)cc1)c1ccc(F)cc1)C2 (stereo partly specified) | 0.9 µM | 0.347 µM | > 100 µM
COCO[C@H]1CC2C[C@H](OC(c3ccc(F)cc3)c3ccc(F)cc3)CC1N2C (stereo partly specified) | 0.34 µM | 0.0797 µM | > 100 µM
COCO[C@@H]1CC2C[C@H](OC(c3ccc(F)cc3)c3ccc(F)cc3)CC1N2C (stereo partly specified) | 2.5 µM | 0.491 µM | 3.5 µM
CO[C@H]1CC2C[C@H](OC(c3ccccc3)c3ccccc3)CC1N2C (stereo partly specified) | 0.276 µM | 0.139 µM | > 100 µM
CO[C@H]1CC2C[C@H](OC(c3ccccc3)c3ccc(Cl)cc3)CC1N2C (stereo partly specified) | 0.032 µM | 0.179 µM | > 100 µM
CN1C2C[C@H](OC(c3ccc(F)cc3)c3ccc(F)cc3)CC1[C@@H](O)C2 (stereo partly specified) | 0.012 µM | 0.0081 µM | 11 µM
COCO[C@H]1CC2C[C@H](OC(c3ccccc3)c3ccc(Cl)cc3)CC1N2C (stereo partly specified) | 0.4 µM | 0.194 µM | > 100 µM
CO[C@@H]1CC2CC(OC(c3ccc(F)cc3)c3ccc(F)cc3)CC1N2C (single isomer, unassigned) | 0.095 µM | 0.165 µM | > 0.01 µM
CN1C2C[C@H](OC(c3ccccc3)c3ccc(Cl)cc3)CC1[C@@H](O)C2 (stereo partly specified) | 0.6 µM | 0.0391 µM | > 100 µM
CN1C2CCCC1[C@@H](OC(c1ccc(F)cc1)c1ccc(F)cc1)C2 (stereo partly specified) | 1.13 µM | 0.199 µM | > 2 µM
COCO[C@H]1CC2C[C@H](OC(c3ccccc3)c3ccccc3)CC1N2C (stereo partly specified) | 4.5 µM | 1.08 µM | > 100 µM
CO[C@@H]1CC2C[C@H](OC(c3ccc(F)cc3)c3ccc(F)cc3)CC1N2C (stereo partly specified) | 0.01 µM | 0.0124 µM | 0.28 µM
CO[C@@H]1CC2CC(OC(c3ccccc3)c3ccccc3)CC1N2C (single isomer, unassigned) | 0.975 µM | 0.24 µM | > 100 µM
CO[C@@H]1CC2CC(OC(c3ccccc3)c3ccc(Cl)cc3)CC1N2C (single isomer, unassigned) | 0.75 µM | 0.519 µM | > 100 µM
CN1C2C[C@H](OC(c3ccccc3)c3ccccc3)CC1[C@@H](O)C2 (stereo partly specified) | 1.3 µM | 0.149 µM | > 100 µM
CO[C@H]1CC2C[C@H](OC(c3ccc(F)cc3)c3ccc(F)cc3)CC1N2C (stereo partly specified) | 0.025 µM | 0.104 µM | > 100 µM
